Assay results gathered from unrelated publications.
Lines come from different studies, so protocols differ.
Target: Serine/threonine-protein kinase Chk1 (CHEK1, Homo sapiens, UniProt O14757)
Residues used in one study (O14757 1-476): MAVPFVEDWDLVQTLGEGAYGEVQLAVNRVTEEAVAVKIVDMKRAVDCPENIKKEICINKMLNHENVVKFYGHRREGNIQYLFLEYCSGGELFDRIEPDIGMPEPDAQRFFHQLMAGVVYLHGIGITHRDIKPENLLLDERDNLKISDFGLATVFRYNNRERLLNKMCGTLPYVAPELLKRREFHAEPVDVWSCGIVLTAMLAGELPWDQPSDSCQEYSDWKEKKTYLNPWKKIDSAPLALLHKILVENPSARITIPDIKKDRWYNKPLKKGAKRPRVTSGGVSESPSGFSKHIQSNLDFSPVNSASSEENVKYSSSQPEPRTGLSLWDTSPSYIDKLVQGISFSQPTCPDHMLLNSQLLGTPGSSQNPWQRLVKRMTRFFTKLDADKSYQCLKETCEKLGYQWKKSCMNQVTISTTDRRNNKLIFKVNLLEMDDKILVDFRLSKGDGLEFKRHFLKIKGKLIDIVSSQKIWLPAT

SMILES	read-out	action	technique	concentration	quantity	value
CN(C)C1CCN(CC#Cc2nn(C3CCCC3)c3nc(NCc4ccccc4)ncc23)C1 (stereo not drawn)	enzyme activity	inhibitor	FRET	0.1 µM	inhibition	2%
CS(=O)(=O)NCC[C@H](NC(=O)c1cncc2c1cnn2-c1ccc(F)cc1)c1ccnc(S(C)(=O)=O)c1	cell-free assay	–	competition with immobilised ligand	1 µM	remaining binding	97%
O=C1NC(=O)c2cc(Nc3ccc(F)cc3)c(Nc3ccc(F)cc3)cc21	cell-free assay	–	–	0.5 µM	remaining signal	104%
FC(F)c1nc2ccccc2n1-c1nc(N2CCOCC2)nc(N2CCOCC2)n1	enzyme activity	inhibitor	–	10 µM	remaining activity	90%
CC(C)(C)C(=O)c1sc(NC2CCCCC2)nc1N	enzyme activity	inhibitor	–	10 µM	remaining activity	80%
Cc1ccc(C(=O)NCc2ccsc2)cc1C#Cc1cn(C(C)C)c2ncnc(N)c12	enzyme activity	inhibitor	–	1 µM	activity vs control	87%
CN(C)CC#Cc1ccc(OCCCc2sc(N3CCc4cccc(C(=O)Nc5nc6ccccc6s5)c4C3)nc2C(=O)O)c(F)c1	cell-free assay	–	competition with immobilised ligand	1 µM	remaining binding	89%
O=C1Nc2ccc(Cl)cc2C1=Cc1cc(Cl)c(O)c(Cl)c1	cell-free assay	–	–	0.5 µM	remaining signal	86.4%
COc1cc(Cl)c(C(=O)N[C@@H](CN[C@H]2CC[C@@H](N)CC2)Cc2ccc(C#N)cc2)cc1-c1ccc(CN[C@H](C)c2ccc(C)cc2)o1	enzyme activity	inhibitor	–	1 µM	remaining activity	100%
Clc1ccc(Nc2nnc(Cc3ccncc3)c3ccccc23)cc1	cell-free assay	–	–	0.5 µM	remaining signal	96.5%
O=C(Nc1cnn(-c2csc(C(=O)NC3COC3)c2)c1)Nc1c(F)cccc1Cl	enzyme activity	inhibitor	–	5 µM	remaining activity	141%
Nc1cnc(N2CCc3cc(S(=O)(=O)Nc4c(F)cc(Cl)cc4F)cc(N4CCCC4=O)c32)nc1	cell-free assay	–	competition with immobilised ligand	1 µM	remaining binding	95%
O=C(Nc1cnn(-c2csc(C(=O)NC3COC3)c2)c1)Nc1ccccc1Cl	enzyme activity	inhibitor	–	5 µM	remaining activity	98.7%
C[C@@H](c1cccc(C#N)c1)n1cc(Cl)cc(C(N)=O)c1=N	cell-free assay	–	competition with immobilised ligand	1 µM	remaining binding	100%
CC(C)(O)[C@H]1CC[C@H](Nc2ccc3ncc(-c4cccc(C(F)(F)F)c4)n3n2)CC1	enzyme activity	inhibitor	–	1 µM	remaining activity	94.2%
CCN(CC)CCNC(=O)c1c(C)[nH]c(/C=C2\C(=O)Nc3ccc(F)cc32)c1C	cell-free assay	–	–	0.5 µM	remaining signal	29.2%
Nc1ncnc2occ(-c3ccc(NC(=O)Nc4cc(C(F)(F)F)ccc4F)cc3)c12	cell-free assay	inhibitor	–	20 µM	remaining signal	100%
CCS(=O)(=O)c1cc2cc(C[C@](O)(CC(C)(C)c3ccc(F)cc3C(N)=O)C(F)(F)F)[nH]c2cn1	cell-free assay	–	competition with immobilised ligand	1 µM	remaining binding	97%
C[C@@H]1CCN(C(=O)CC#N)C[C@@H]1N(C)c1ncnc2[nH]ccc12	cell-free assay	inhibitor	–	0.5 µM	remaining signal	94.1%
COc1cc(Nc2cnc(C#N)c(O[C@H](C)CN(C)C)n2)ncc1-c1cnn(C)c1	enzyme activity	inhibitor	radiometric	1 µM	remaining activity	17%
CO[C@@H](C)c1c(Nc2ccc([C@@H](N(C)C(=O)C3CCS(=O)(=O)CC3)C(F)(F)F)cc2)cnc2cc(Cl)nn12	cell-free assay	–	competition with immobilised ligand	1 µM	remaining binding	95%
CC(C)(C)c1nc(-c2cccc(NS(=O)(=O)c3c(F)cccc3F)c2F)c(-c2ccnc(N)n2)s1	enzyme activity	inhibitor	radiometric	1 µM	remaining activity	100%
Nc1c(C(=O)NCc2ccc(C(=O)NCCCC3CCCCC3)cc2)cnn1-c1ccccc1	cell-free assay	–	competition with immobilised ligand	0.1 µM	remaining binding	100%
Cc1ccc(NC(=O)c2ccc(C)c(C(F)(F)F)c2)cc1C#Cc1nn(C2CCC(O)CC2)c2ncnc(N)c12 (stereo not drawn)	cell-free assay	–	–	10 µM	remaining signal	114%
